In ChEMBL document CHEMBL1157034, “Synthesis of 1-benzyl-3-(5-hydroxymethyl-2-furyl)selenolo[3,2-c]pyrazole derivatives as new anticancer agents” (Eur J Med Chem, 2010):

Key:
[1] = tested on: MDA-MB-231; test: Antitumor activity against human MDA-MB-231 cells after 48 hrs by MTT assay; type: functional; details: MDA-MB-231, 48 h
[2] = tested on: HT-29; test: Antitumor activity against human HT-29 cells after 48 hrs by MTT assay; type: functional; details: HT-29, 48 h
[3] = tested on: NCI/ADR-RES; test: Antitumor activity against human NCI/ADR-RES cells after 48 hrs by MTT assay; type: functional
[4] = tested on: SR; test: Antitumor activity against human SR cells after 48 hrs by MTT assay; type: functional
[5] = tested on: SK-MEL-2; test: Antitumor activity against human SK-MEL-2 cells after 48 hrs by MTT assay; type: functional; details: SK-MEL-2, 48 h
[6] = tested on: TK-10; test: Antitumor activity against human TK10 cells after 48 hrs by MTT assay; type: functional; details: TK-10, 48 h
[7] = tested on: U-251; test: Antitumor activity against human U251 cells after 48 hrs by MTT assay; type: functional; details: U-251, 48 h
[8] = tested on: SK-OV-3; test: Antitumor activity against human SKOV3 cells after 48 hrs by MTT assay; type: functional; details: SK-OV-3, 48 h
[9] = tested on: SK-MEL-5; test: Antitumor activity against human SK-MEL-5 cells after 48 hrs by MTT assay; type: functional; details: SK-MEL-5, 48 h
[10] = tested on: MDA-MB-435; test: Antitumor activity against human MDA-MB-435 cells after 48 hrs by MTT assay; type: functional; details: MDA-MB-435, 48 h
[11] = tested on: COLO 205; test: Antitumor activity against human COLO205 cells after 48 hrs by MTT assay; type: functional; details: COLO 205, 48 h
[12] = tested on: NCI-H226; test: Antitumor activity against human NCI-H226 cells after 48 hrs by MTT assay; type: functional, cell-based; details: NCI-H226, 48 h
Summary of the method: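 Cells grown at 37 °C in humidified 5% CO2, seeded at 1×10^4 cells/well, and allowed to attach for 24 h. They were then exposed to a range of concentrations for 48 h, washed with PBS, and given 1 mg/ml MTT for 2 h. Formazan was dissolved in DMSO and read at 570 nm.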

[13] = tested on: UACC-257; test: Antitumor activity against human UACC257 cells after 48 hrs by MTT assay; type: functional; details: UACC-257, 48 h
[14] = tested on: HOP-92; test: Antitumor activity against human HOP92 cells after 48 hrs by MTT assay; type: functional; details: HOP-92, 48 h
[15] = tested on: CCRF-CEM; test: Antitumor activity against human CCRF-CEM cells after 48 hrs by MTT assay; type: functional
[16] = tested on: UACC-62; test: Antitumor activity against human UACC62 cells after 48 hrs by MTT assay; type: functional; details: UACC-62, 48 h
[17] = tested on: Malme-3M; test: Antitumor activity against human MALME-3M cells after 48 hrs by MTT assay; type: functional
[18] = tested on: NCI-H23; test: Antitumor activity against human NCI-H23 cells after 48 hrs by MTT assay; type: functional; details: NCI-H23, 48 h
[19] = Antitumor activity against human […] cells after 48 hrs by MTT assay; type: functional
[20] = tested on: HL-60(TB); test: Antitumor activity against human HL-60(TB) cells after 48 hrs by MTT assay; type: functional; details: HL-60, 48 h
[21] = tested on: A549; test: Antitumor activity against human A549 cells after 48 hrs by MTT assay; type: functional; details: A549, 48 h
[22] = tested on: BT-549; test: Antitumor activity against human BT549 cells after 48 hrs by MTT assay; type: functional; details: BT-549, 48 h
[23] = tested on: HOP-62; test: Antitumor activity against human HOP62 cells after 48 hrs by MTT assay; type: functional; details: HOP-62, 48 h
[24] = tested on: SNB-75; test: Antitumor activity against human SNB75 cells after 48 hrs by MTT assay; type: functional; details: SNB-75, 48 h
[25] = tested on: ACHN; test: Antitumor activity against human ACHN cells after 48 hrs by MTT assay; type: functional, cell-based
[26] = tested on: SF-268; test: Antitumor activity against human SF268 cells after 48 hrs by MTT assay; type: functional; details: SF-268, 48 h
[27] = tested on: OVCAR-3; test: Antitumor activity against human OVCAR-3 cells after 48 hrs by MTT assay; type: functional; details: OVCAR-3, 48 h
[28] = tested on: HCC 2998; test: Antitumor activity against human HCC2998 cells after 48 hrs by MTT assay; type: functional; details: HCC 2998, 48 h
[29] = tested on: RXF 393; test: Antitumor activity against human RXF393 cells after 48 hrs by MTT assay; type: functional; details: RXF 393, 48 h
[30] = tested on: SF-539; test: Antitumor activity against human SF539 cells after 48 hrs by MTT assay; type: functional; details: SF-539, 48 h
[31] = tested on: UO-31; test: Antitumor activity against human UO31 cells after 48 hrs by MTT assay; type: functional; details: UO-31, 48 h
[32] = read-out: pLC50 (the source's name) (converted)

SMILES: OCc1ccc(-c2nn(Cc3ccccc3)c3cc[se]c23)o1
- GI50 [1]: 36.3 µM
- CC50 [1, 32]: > 100 µM
- TGI ([1]; read-out: pTGI): > 100 µM
- GI50 [2]: 33.9 µM
- CC50 [2, 32]: > 100 µM
- TGI ([2]; read-out: pTGI): > 100 µM
- GI50 ([3]; read-out: pGI50 (converted)): 25.7 µM
- CC50 [3, 32]: > 100 µM
- TGI ([3]; read-out: pTGI): > 100 µM
- GI50 [4]: 21.9 µM
- CC50 [4, 32]: > 100 µM
- TGI ([4]; read-out: pTGI (converted)): 63.1 µM
- GI50 [5]: 35.5 µM
- CC50 [5, 32]: > 100 µM
- TGI ([5]; read-out: pTGI): > 100 µM
- GI50 ([6]; read-out: pGI50 (converted)): 1.7 µM
- CC50 [6, 32]: > 100 µM
- TGI ([6]; read-out: pTGI): > 100 µM
- GI50 [7]: 27.5 µM
- CC50 [7, 32]: > 100 µM
- TGI ([7]; read-out: pTGI): > 100 µM
- GI50 ([8]; read-out: pGI50 (converted)): 46.8 µM
- CC50 [8, 32]: > 100 µM
- TGI ([8]; read-out: pTGI): > 100 µM
- GI50 [9]: 31.6 µM
- CC50 [9, 32]: > 100 µM
- TGI ([9]; read-out: pTGI (converted)): 89.1 µM
- GI50 [10]: 23.4 µM
- CC50 [10, 32]: > 100 µM
- TGI ([10]; read-out: pTGI (converted)): 75.9 µM
- GI50 [11]: 29.5 µM
- CC50 [11, 32]: > 100 µM
- TGI ([11]; read-out: pTGI): > 100 µM
- GI50 [12]: 0.316 µM
- TGI ([12]; read-out: pTGI (converted)): 0.977 µM
- GI50 [13]: 18.2 µM
- CC50 [13, 32]: > 97.7 µM
- TGI ([13]; read-out: pTGI (converted)): 41.7 µM
- GI50 [14]: 18.2 µM
- CC50 [14, 32]: > 100 µM
- TGI ([14]; read-out: pTGI (converted)): 79.4 µM
- GI50 [15]: 24.5 µM
- CC50 [15, 32]: > 100 µM
- TGI ([15]; read-out: pTGI): > 100 µM
- GI50 [16]: 2.19 µM
- CC50 [16, 32]: > 100 µM
- TGI ([16]; read-out: pTGI (converted)): 55 µM
- GI50 [17]: 25.7 µM
- CC50 [17, 32]: > 100 µM
- TGI ([17]; read-out: pTGI): > 100 µM
- GI50 [18]: 42.7 µM
- CC50 [18, 32]: > 100 µM
- TGI ([18]; read-out: pTGI): > 100 µM
- GI50 [19]: 22.4 µM
- CC50 [19, 32]: > 100 µM
- TGI ([19]; read-out: pTGI): > 100 µM
- GI50 [20]: 19.5 µM
- CC50 [20, 32]: > 100 µM
- TGI ([20]; read-out: pTGI (converted)): 49 µM
- GI50 [21]: 36.3 µM
- CC50 [21, 32]: > 100 µM
- TGI ([21]; read-out: pTGI): > 100 µM
- GI50 [22]: 25.1 µM
- CC50 [22, 32]: > 100 µM
- TGI ([22]; read-out: pTGI (converted)): 95.5 µM
- GI50 [23]: 39.8 µM
- CC50 [23, 32]: > 100 µM
- TGI ([23]; read-out: pTGI): > 100 µM
- GI50 [24]: 22.4 µM
- CC50 [24, 32]: > 100 µM
- TGI ([24]; read-out: pTGI (converted)): 100 µM
- GI50 ([25]; read-out: pGI50 (converted)): 25.7 µM
- LC50 ([25]; read-out: pLC50 (converted)): > 100 µM
- TGI ([25]; read-out: pTGI): < 100 µM
- GI50 [26]: 40.7 µM
- CC50 [26, 32]: > 100 µM
- TGI ([26]; read-out: pTGI): > 100 µM
- GI50 [27]: 13.2 µM
- CC50 [27, 32]: > 100 µM
- TGI ([27]; read-out: pTGI (converted)): 79.4 µM
- GI50 [28]: 32.4 µM
- CC50 [28, 32]: > 100 µM
- TGI ([28]; read-out: pTGI): > 100 µM
- GI50 ([29]; read-out: pGI50 (converted)): 11.5 µM
- CC50 [29, 32]: > 100 µM
- TGI ([29]; read-out: pTGI): 51.3 µM
- GI50 [30]: 27.5 µM
- CC50 [30, 32]: > 100 µM
- TGI ([30]; read-out: pTGI): > 100 µM
- GI50 ([31]; read-out: pGI50 (converted)): 41.7 µM
- CC50 [31, 32]: > 100 µM
- TGI ([31]; read-out: pTGI): > 100 µM
